Source: ChEMBL document CHEMBL5036324 (J Med Chem, 2021)
The source made the active and inactive calls. The rule behind the calls is not given here.

How the values were obtained:
[1] = Acute toxicity in BALB/c mouse assessed as body weight regain at 60 mg/kg, ip administered as single dose measured after 3 days; type: organism-based; details: in vivo, 72 h, time 3 day
[2] = molecular target: T1, TLR7 and TLR8 (Homo sapiens) (UniProt Q9NYK1+Q9NR97); assay: Agonist activity at human TLR7/8 expressed in human PBMC cells assessed as induction of IL-8 production by measuring concentration required to induce maximal response incubated for 12 hrs by multiplexed immunoassay; type: cell-based; details: filed as agonist
Procedure, shortened: (§1)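 Healthy-volunteer PBMCs from a single donor were isolated by Ficoll−Hypaque gradient and plated at 2.0 × 10⁶ cells/mL. They were stimulated for 12 h with escalating compound concentrations. Supernatants were assayed in duplicate on a 41-analyte magnetic bead cytokine/chemokine panel read by Luminex. EC_max is the concentration giving maximal cytokine induction.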

[3] = molecular target: T1, TLR7 and TLR8 (Homo sapiens); assay: Agonist activity at human TLR7/8 expressed in human PBMC cells assessed as induction of VEGF secretion incubated for 12 hrs by multiplexed immunoassay; type: cell-based; details: filed as agonist; procedure, shortened: as §1
[4] = test system: CT26; assay: Antitumor activity against mouse CT26 cells implanted in BALB/c mouse assessed as tumor growth delay at 25 ug, ip administered once per week and measured every 3 days for 23 days; type: functional, organism-based; details: dose 25.0 µg, time 23.0 day
Procedure, shortened: (§2)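 Subcutaneous CT26 tumours were grown in BALB/c mice, with cells cultured in DMEM/10% FBS. At a mean tumour size of 100 mm³, mice were randomised (n = 5/group). Agonist was given ip once weekly; anti-PD-1 or IgG isotype was given ip at 200 μg twice weekly. Tumour volume (V = 1/2ab²) was measured every 3 days. Mice were euthanised at 2000 mm³.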

[5] = Subacute toxicity in BALB/c mouse assessed as body weight loss at 1.12 g, ip administered as single dose; type: organism-based; details: in vivo
Procedure, shortened: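 Subacute study in BALB/c mice, with treated and control groups. Body weight was recorded every day. Spleens were weighed and photographed, and tissues were examined by H&E staining.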

[6] = molecular target: T1, TLR7 and TLR8 (Homo sapiens); assay: Agonist activity at human TLR7/8 expressed in human PBMC cells assessed as induction of MCP-1 production by measuring concentration required to induce maximal response incubated for 12 hrs by multiplexed immunoassay; type: cell-based; details: filed as agonist; procedure, shortened: as §1
[7] = Subacute toxicity in BALB/c mouse assessed as splenomegaly at 15 mg/kg, ip administered as single dose; type: organism-based; details: in vivo
Procedure, shortened: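 Subacute toxicity study in BALB/c mice given ip TLR7/8 agonist. Spleens from treated and control groups were weighed and photographed. Body weight was recorded every day.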

[8] = test system: CT26; assay: Antitumor immunity against mouse CT26 cells implanted in BALB/c mouse assessed as increase in Teff/Treg ratio at 25 ug, ip administered once a week for 23 days by flow cytometry analysis; type: functional, organism-based; details: dose 25.0 µg, time 23.0 day
Procedure, shortened: (§3)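 CT26-bearing BALB/c mice (n = 5) were treated ip once weekly with agonist, alone or with anti-PD-1 (200 μg, twice weekly). Tumours were harvested 23 days after implantation, enzymatically and mechanically dissociated into single cells, and stained for surface markers plus intracellular FoxP3 after fixation/permeabilisation. Cells were gated within CD45⁺ for CD11c⁺ DCs, CD11b⁺F4/80⁺MHCII⁺ (M1), CD206⁺ (M2), CD3/CD4/CD8, and CD4⁺CD25⁺FoxP3⁺ Treg, then analysed by flow cytometry.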

[9] = Toxicity in BALB/c mouse implanted with mouse CT26 cells assessed as decrease in body weight at 25 ug, ip administered once a week for 23 days; type: organism-based; details: in vivo, 552 h, dose 25 µg, time 23 day
Procedure, shortened: (§4)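 CT26 subcutaneous tumor-bearing BALB/c mice (n = 5) were treated from 100 mm³ tumor volume. TLR7/8 agonist was given ip once weekly, alone or with anti-PD-1 antibody (200 μg ip, twice weekly). Body weight was tracked over the treatment period and reported as mean ± SEM.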

[10] = Acute toxicity in BALB/c mouse assessed as mild diarrhea at 15 to 80 mg/kg, ip administered as single dose measured after 24 hrs; type: organism-based; details: in vivo, dose 15-80 mg/kg
[11] = molecular target: T1, TLR7 and TLR8 (Homo sapiens); assay: Agonist activity at human TLR7/8 expressed in human PBMC cells assessed as induction of IP-10 production by measuring concentration required to induce maximal response incubated for 12 hrs by multiplexed immunoassay; type: cell-based; details: filed as agonist; procedure, shortened: as §1
[12] = molecular target: T1, TLR7 and TLR8 (Homo sapiens); assay: Agonist activity at human TLR7/8 expressed in human PBMC cells assessed as induction of TNFalpha production by measuring concentration required to induce maximal response incubated for 12 hrs by multiplexed immunoassay; type: cell-based; details: filed as agonist; procedure, shortened: as §1
[13] = Acute toxicity in BALB/c mouse assessed as white discharge from eyes at 15 to 80 mg/kg, ip administered as single dose measured after 24 hrs; type: organism-based; details: in vivo, dose 15-80 mg/kg
[14] = molecular target: T1, TLR7 and TLR8 (Homo sapiens); assay: Agonist activity at human TLR7/8 expressed in human PBMC cells assessed as induction of IL-10 production by measuring concentration required to induce maximal response incubated for 12 hrs by multiplexed immunoassay; type: cell-based; details: filed as agonist; procedure, shortened: as §1
[15] = Toxicity in BALB/c mouse implanted with mouse CT26 cells assessed as decrease in body weight at 25 ug, ip administered once a week in presence of anti-PD-1 antibodies for 23 days; type: organism-based; details: in vivo, 552 h, dose 25 µg, time 23 day; procedure, shortened: as §4
[16] = molecular target: T1, TLR7 and TLR8 (Homo sapiens); assay: Agonist activity at human TLR7/8 expressed in human PBMC cells assessed as induction of IL-6 production by measuring concentration required to induce maximal response incubated for 12 hrs by multiplexed immunoassay; type: cell-based; details: filed as agonist; procedure, shortened: as §1
[17] = Acute toxicity in BALB/c mouse assessed as white discharge from eyes at 15 to 80 mg/kg, ip administered as single dose; type: organism-based; details: in vivo, dose 15-80 mg/kg
[18] = molecular target: T1, TLR7 and TLR8 (Homo sapiens); assay: Agonist activity at human TLR7/8 expressed in human PBMC cells assessed as induction of MIP-1alpha production by measuring concentration required to induce maximal response incubated for 12 hrs by multiplexed immunoassay; type: cell-based; details: filed as agonist; procedure, shortened: as §1
[19] = Acute toxicity in BALB/c mouse assessed as mortality at 120 mg/kg, ip administered as single dose; type: organism-based; details: in vivo
[20] = test system: CT26; assay: Antitumor immunity against mouse CT26 cells implanted in BALB/c mouse assessed as increase in infiltration of CD4+ TH1 cells at 25 ug, ip administered once a week for 23 days by flow cytometry analysis; type: functional, organism-based; details: dose 25.0 µg, time 23.0 day; procedure, shortened: as §3
[21] = Acute toxicity in BALB/c mouse assessed as decrease in locomotor activity at 15 to 80 mg/kg, ip administered as single dose measured after 24 hrs; type: organism-based; details: in vivo, dose 15-80 mg/kg
[22] = test system: CT26; assay: Antitumor immunity against mouse CT26 cells implanted in BALB/c mouse assessed as increase in infiltration of CD4+ TH1 cells at 25 ug, ip administered once a week with anti-PD-1 antibody for 23 days by flow cytometry analysis; type: functional, organism-based; details: dose 25.0 µg, time 23.0 day; procedure, shortened: as §3
[23] = molecular target: T1, TLR7 and TLR8 (Homo sapiens); assay: Agonist activity at human TLR7/8 expressed in human PBMC cells assessed as induction of G-CSF production by measuring concentration required to induce maximal response incubated for 12 hrs by multiplexed immunoassay; type: cell-based; details: filed as agonist; procedure, shortened: as §1
[24] = Acute toxicity in BALB/c mouse assessed as decrease in locomotor activity at 15 to 80 mg/kg, ip administered as single dose; type: organism-based; details: in vivo, dose 15-80 mg/kg
[25] = molecular target: T1, TLR7 and TLR8 (Homo sapiens); assay: Agonist activity at human TLR7/8 expressed in human PBMC cells assessed as induction of IL-12p40 production by measuring concentration required to induce maximal response incubated for 12 hrs by multiplexed immunoassay; type: cell-based; details: filed as agonist; procedure, shortened: as §1
[26] = test system: CT26; assay: Antitumor activity against mouse CT26 cells implanted in BALB/c mouse assessed as reduction in tumor volume at 25 ug, ip administered once a week in presence of anti-PD-1 antibodies and measured every 3 days for 23 days; type: functional, organism-based; details: dose 25.0 µg, time 23.0 day; procedure, shortened: as §2
[27] = test system: CT26; assay: Antitumor immunity against mouse CT26 cells implanted in BALB/c mouse assessed as increase in infiltration of CD8+ T cytotoxic lymphocytes at 25 ug, ip administered once a week for 23 days by flow cytometry analysis; type: functional, organism-based; details: dose 25.0 µg, time 23.0 day; procedure, shortened: as §3
[28] = Acute toxicity in BALB/c mouse assessed as mild diarrhea at 15 to 80 mg/kg, ip administered as single dose; type: organism-based; details: in vivo, dose 15-80 mg/kg
[29] = Acute toxicity in BALB/c mouse assessed as maximum tolerated dose; details: in vivo
[30] = molecular target: T1, TLR7 and TLR8 (Homo sapiens); assay: Agonist activity at human TLR7/8 expressed in human PBMC cells assessed as induction of IL-1beta production by measuring concentration required to induce maximal response incubated for 12 hrs by multiplexed immunoassay; type: cell-based; details: filed as agonist; procedure, shortened: as §1
[31] = test system: CT26; assay: Antitumor immunity against mouse CT26 cells implanted in BALB/c mouse assessed as increase in Teff/Treg ratio at 25 ug, ip administered once a week with anti-PD-1 antibody for 23 days by flow cytometry analysis; type: functional, organism-based; details: dose 25.0 µg, time 23.0 day; procedure, shortened: as §3
[32] = Acute toxicity in BALB/c mouse assessed as body weight loss at 60 mg/kg, ip administered as single dose relative to control; type: organism-based; details: in vivo
[33] = molecular target: T1, TLR7 and TLR8 (Homo sapiens); assay: Agonist activity at human TLR7/8 expressed in human PBMC cells assessed as induction of INF-gamma production by measuring concentration required to induce maximal response incubated for 12 hrs by multiplexed immunoassay; type: cell-based; details: filed as agonist; procedure, shortened: as §1
[34] = test system: CT26; assay: Antitumor immunity against mouse CT26 cells implanted in BALB/c mouse assessed as increase in infiltration of CD8+ T cytotoxic lymphocytes at 25 ug, ip administered once a week with anti-PD-1 antibody for 23 days by flow cytometry analysis; type: functional, organism-based; details: dose 25.0 µg, time 23.0 day; procedure, shortened: as §3

CCOCc1nc2c(N)nc3ccccc3c2n1CC(C)(C)O [RESIQUIMOD]
Activity [1]: Non-Toxic
ECmax [2]: 2 µg/mL
Activity [3]: Active
Activity [4]: Active
Activity [5]: Toxic
ECmax [6]: 2 µg/mL
Activity [7]: Toxic
Activity [8]: Active
Activity [9]: Non-Toxic
Activity [10]: Non-Toxic
ECmax [11]: 2 µg/mL
ECmax [12]: 2 µg/mL
Activity [13]: Non-Toxic
ECmax [14]: 2 µg/mL
Activity [15]: Non-Toxic
ECmax [16]: 2 µg/mL
Activity [17]: Toxic
ECmax [18]: 2 µg/mL
Activity [19]: Toxic
Activity [20]: Active
Activity [21]: Non-Toxic
Activity [22]: Active
ECmax [23]: 2 µg/mL
Activity [24]: Toxic
ECmax [25]: 2 µg/mL
Activity [26]: Active
Activity [27]: Active
Activity [28]: Toxic
MTD [29]: 80 mg/kg
ECmax [30]: 2 µg/mL
Activity [31]: Active
Activity [32]: 8.7%
ECmax [33]: 2 µg/mL
Activity [34]: Active
